The target in test [1] is T1, Inhibitor of nuclear factor kappa-B kinase subunit beta (Homo sapiens, UniProt O14920).
T1 sequence (O14920 whole entry): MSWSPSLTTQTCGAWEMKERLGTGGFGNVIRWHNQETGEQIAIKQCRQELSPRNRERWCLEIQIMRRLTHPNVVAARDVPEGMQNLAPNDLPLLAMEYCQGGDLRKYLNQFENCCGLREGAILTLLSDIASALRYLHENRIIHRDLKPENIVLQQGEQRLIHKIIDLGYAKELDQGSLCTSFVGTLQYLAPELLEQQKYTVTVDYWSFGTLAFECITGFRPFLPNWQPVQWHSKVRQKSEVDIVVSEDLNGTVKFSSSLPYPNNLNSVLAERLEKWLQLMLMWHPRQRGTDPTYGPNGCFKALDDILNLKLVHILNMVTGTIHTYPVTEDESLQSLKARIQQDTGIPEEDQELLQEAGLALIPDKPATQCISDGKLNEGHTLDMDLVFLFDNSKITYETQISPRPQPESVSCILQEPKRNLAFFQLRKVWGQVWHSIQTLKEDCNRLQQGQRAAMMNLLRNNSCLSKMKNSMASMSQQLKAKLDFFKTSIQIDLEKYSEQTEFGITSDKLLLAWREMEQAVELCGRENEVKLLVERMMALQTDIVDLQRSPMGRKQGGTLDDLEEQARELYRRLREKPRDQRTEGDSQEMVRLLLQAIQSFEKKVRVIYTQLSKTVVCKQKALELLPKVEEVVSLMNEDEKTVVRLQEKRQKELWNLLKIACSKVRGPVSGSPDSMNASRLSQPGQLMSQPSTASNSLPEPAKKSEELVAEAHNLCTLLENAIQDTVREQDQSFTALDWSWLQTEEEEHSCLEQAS
Nature of the test: Inhibition of IKK-beta using TMB substrate after 15 mins by spectrophotometer analysis. The essentials:
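Kit-supplied IKKβ (50 ng in 4× reaction cocktail) preincubated with test sample 5 min at room temperature. 2× ATP/biotinylated substrate peptide cocktail added, 30 min at room temperature, stopped with 50 mM EDTA pH 8. Product captured on streptavidin plate, probed with anti-phospho-IκBα (Ser32) then HRP anti-rabbit IgG. TMB developed 15 min, read at 450 nm.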

The test system of test [2] is A549. Briefly: Antiproliferative activity against human A549 cells after 24 hrs by MTT assay. It counts as functional, cell-based. The conditions noted are these: A549, 24 h. The essentials: (§1)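 Test agents diluted in culture medium, 24 h exposure. Viability read colorimetrically by MTT; vitality index (%) = A_treatment/A_control × 100; IC50 reported.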
In general terms: Tetrazolium assays rely on reduction of a dye to a coloured formazan, in cell work by metabolically active cells.

Test [3] deals with U-251. Briefly: Antiproliferative activity against human U251 cells after 24 hrs by MTT assay. Type of test: functional, cell-based. Particulars: U-251, 24 h. The essentials: as §1
For test [4], the system named is A549. Nature of the test: Inhibition of NF-kappaB activation in human A549 cells assessed as inhibition of TNFalpha/IFNgamma/IL-1beta-induced NF-kappaB nuclear translocation treated 2 hrs before TNFalpha/IFNgamma/IL-1beta stimulation measured after 30 mins. Type of test: cell-based. The essentials: (§2)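 A549 cells plated at 9000 per well, serum-starved 18 h, then given compound at graded concentrations for 2 h at 37 °C. Stimulated 30 min at 37 °C with TNFα 50 ng/mL, IFN-γ 100 U/mL and IL-1β 100 U/mL. Fixed, permeabilised and immunostained for NF-κB. High-content imaging read-out was the nuclear/cytoplasmic NF-κB fluorescence ratio, taken as the translocation inhibition rate.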

The subject of test [5] is A549. Nature of the test: Inhibition of NF-kappaB activation in human A549 cells assessed as inhibition of TNFalpha/IFNgamma/IL-1beta-induced NF-kappaB nuclear translocation at 5 uM treated 2 hrs before TNFalpha/IFNgamma/IL-1beta stimulation measured after 30 mins. It counts as cell-based. The essentials:
as §2

Test [6] relates to A549. Nature of the test: Inhibition of NF-kappaB activation in human A549 cells assessed as inhibition of TNFalpha-induced p65 nuclear translocation treated 4 hrs before TNFalpha stimulation measured after 30 mins by Western blotting. Type of test: cell-based. The essentials: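 A549 cells either untreated or pretreated with compound for 4 h at 37 °C, then given TNFα 50 ng/mL for 30 min. Cytoplasmic and nuclear extracts were western-blotted for p65, with β-actin (cytoplasm) and histone (nucleus) as loading controls.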
(Immunoblotting shows a protein as a band on a membrane.)

Test [7] addresses T2, NF-kappa-B inhibitor alpha (Homo sapiens) (UniProt P25963).
T2 sequence (whole entry): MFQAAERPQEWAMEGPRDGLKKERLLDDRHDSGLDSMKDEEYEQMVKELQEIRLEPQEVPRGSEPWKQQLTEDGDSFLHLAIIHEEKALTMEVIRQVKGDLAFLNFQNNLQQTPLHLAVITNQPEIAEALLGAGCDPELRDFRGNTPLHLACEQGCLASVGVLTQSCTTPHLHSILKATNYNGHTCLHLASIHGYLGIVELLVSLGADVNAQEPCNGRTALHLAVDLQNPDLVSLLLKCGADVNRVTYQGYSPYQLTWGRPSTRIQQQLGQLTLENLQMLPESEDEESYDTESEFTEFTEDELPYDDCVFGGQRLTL
Briefly: Inhibition of TNF-alpha-induced IkappaBalpha degradation in human A549 cells at 4 to 8 uM treated 4 hrs before TNFalpha stimulation measured after 30 mins by Western blotting. Type of test: cell-based. The essentials:
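A549 cells incubated 4 h with 4 or 8 μM compound, then exposed to TNF 0.1 ng/mL for various times. Cytoplasmic IκBα was followed by western blot.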

In test [8] the target is T2, NF-kappa-B inhibitor alpha (Homo sapiens). Nature of the test: Inhibition of TNF-alpha-induced IkappaBalpha phosphorylation in human A549 cells at 4 to 8 uM treated 4 hrs before TNFalpha stimulation measured after 30 mins by Western blotting. Type of test: cell-based.
The test system of test [9] is U-251. Briefly: Induction of apoptosis in human U251 cells assessed as morphological changes at 8 uM after 24 hrs by inverted light microscopic analysis. Type of test: functional, cell-based. The essentials: (§3)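 U251 cells in DMEM with 10% fetal calf serum under 5% CO2, exposed to compound for 24 h. Cell shape (rounding, shrinkage) inspected and photographed under an inverted light microscope at 200×, compared against untreated cells.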

Test [10] concerns U-251. Briefly: Induction of apoptosis in human U251 cells assessed as morphological changes at 4 to 64 uM after 24 hrs by inverted light microscopic analysis. Type of test: functional, cell-based. The essentials: as §3
For test [11], the system named is U-251. Briefly: Induction of apoptosis in human U251 cells assessed as appearance of nuclear condensation and apoptotic bodies at 4 to 64 uM after 24 hrs by DAPI staining. It counts as functional, cell-based. The essentials:
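Treated U251 cells stained with DAPI and examined by fluorescence microscopy at 400× for bright condensed nuclei and apoptotic bodies.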

Test [12] deals with U-251. Nature of the test: Induction of apoptosis in human U251 cells assessed as increase in early and median apoptotic cells at 4 to 16 uM after 24 hrs using Annexin V/propidium iodide staining by flow cytometry. It counts as functional. The essentials:
(§4)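 U251 cells (DMEM, 10% fetal calf serum, 5% CO2) treated 24 h, washed with PBS and resuspended in binding buffer (pH 7.5, 10 mM HEPES, 2.5 mM CaCl2, 140 mM NaCl). Stained with Annexin V-FITC then PI for 10 min in the dark at room temperature, then analysed by flow cytometry. Lower-right quadrant counted as early/median apoptotic; upper-right as late apoptotic/necrotic.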

The test system of test [13] is U-251. Briefly: Induction of apoptosis in human U251 cells assessed as increase in late apoptotic and necrotic cells at 4 to 16 uM after 24 hrs using Annexin V/propidium iodide staining by flow cytometry. Type of test: functional. The essentials: as §4
Background: In flow cytometry, cells or beads pass a laser one at a time.

Our source for the IC50, inhibition and Activity values is ChEMBL document CHEMBL1955791, “Studies on gambogic acid (IV): Exploring structure-activity relationship with IκB kinase-beta (IKKβ)” (Eur J Med Chem, 2012).

The structures appear in SMILES notation. Calls of active or inactive are those of the source. The rule behind the calls is not given here.

As a reminder, the IC50 is the concentration at which inhibition is half-maximal. Lower therefore signals higher potency. Consider `O=c1cc(-c2ccccc2)oc2c(O)c(O)ccc12` [7,8-DIHYDROXYFLAVONE], for which the IC50 is 9.82 µM in [1], 37.2 µM in the test with A549 [2] and 50.1 µM with U-251 [3].
What is called inhibition is the relative decrease from the control value, in per cent. `CC(C)=CCC[C@]1(C)C=Cc2c(O)c3c(c(CC=C(C)C)c2O1)O[C@]12C(=C[C@@H]4C[C@H]1C(C)(C)O[C@@]2(C/C=C(/C)C(=O)O)C4=O)C3=O` [GAMBOGIC ACID]: the inhibition result with A549 [4] is “Dose-dependent effect”; with A549 [5], 50.2%; with A549 [6], “Dose-dependent effect”. The inhibition entry in [7] and in test [8] was “Active” throughout. Also, the IC50 in test [1] was determined as 3.07 µM; in the test on A549 [2], 1.1 µM; in the test with U-251 [3], 2.56 µM. In addition, in the test on U-251 [9], the outcome was Active.
Turning to `CC(C)=CC[C@@]12OC(C)(C)[C@@H]3C[C@@H](C=C4C(=O)C=C(c5ccccc5)O[C@]431)C2=O`, the IC50 in [1] is 41.7 µM; with A549 [2] it was 27.5 µM; in the test on U-251 [3] it was 40.2 µM.
Taken in the same sequence, the figures for `CC(C)=CCc1cc(C2=CC(=O)C3=C[C@@H]4C[C@H]5C(C)(C)O[C@@](CC=C(C)C)(C4=O)[C@@]35O2)ccc1O` were 25.3 µM, 15.5 µM and 18.7 µM.
For the compound `CC(C)=CC[C@@]12OC(C)(C)[C@@H]3C[C@@H](C=C4C(=O)CC(C)O[C@]431)C2=O` (stereo partly drawn), the values for the IC50 (in [1]; with A549 [2]; with U-251 [3]) were 40.3 µM, 60.3 µM and 82.4 µM, respectively.
Take `CC(C)=CCc1c(O)cc2c(c1O)C(=O)C1=C[C@@H]3C[C@H]4C(C)(C)O[C@@](CC=C(C)C)(C3=O)[C@@]14O2`: the results for the IC50 (in test [1]; in the test with A549 [2]; in the test with U-251 [3]) were 10.8 µM, 14.4 µM and 22.4 µM, respectively.
As to `CC(C)=CCc1c(O)cc(O)c2c1O[C@]13C(=C[C@@H]4C[C@H]1C(C)(C)O[C@@]3(CC=C(C)C)C4=O)C2=O`, the values for the IC50 (in test [1]; in the test with A549 [2]; in the test with U-251 [3]) were 6.6 µM, 3.58 µM and 8.57 µM, respectively.
On to `CC(C)=CC[C@@]12OC(C)(C)[C@@H]3C[C@@H](C=C4C(=O)c5ccccc5O[C@]431)C2=O`, for which the IC50 in test [1] is 24.2 µM; in the test on A549 [2] it was 1.93 µM; in the test on U-251 [3] it was 18.7 µM.
As to `CC(C)=CC[C@@]12OC(C)(C)[C@@H]3C[C@@H](C=C4C(=O)c5c(O)cc(O)cc5O[C@]431)C2=O`, the IC50 in test [1] is 3.52 µM; with A549 [2], 2.67 µM; in the test on U-251 [3] it was 7.32 µM. In addition, the result in the test on U-251 [10] and with U-251 [11] was Active. For the same compound, the results for the Activity with U-251 [12] and in the test on U-251 [13] were 58.21% and 34.24%, respectively.
In the case of `CC(C)=CCc1c(O)cc(O)c2c(=O)c3ccccc3oc12`, the IC50 is 13.1 µM in test [1], 34.9 µM in the test with A549 [2] and 46.8 µM in the test with U-251 [3].
As for `CC(C)=CC[C@@]12OC(C)(C)[C@@H]3C[C@@H](C=C4C(=O)c5c(O)cccc5O[C@]431)C2=O`, the values for the 50% inhibitory concentration (IC50) (in [1]; in the test on A549 [2]; in the test on U-251 [3]) were 8.17 µM, 0.7 µM and 9.05 µM, respectively.
